Measurements reported in ChEMBL document CHEMBL3244198, “Hetacillin (R)- and (S)-sulfoxides. Synthesis and structure-activity relationships” (1978).
≈ marks a conversion by molar mass, not a printed value.

Experiments:
Format in all cases: functional
[1] = system: Streptococcus pneumoniae; experiment: Antibacterial activity against Streptococcus pneumoniae 9585 by two-fold serial dilution technique
How it was run: (§1)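 MIC read as µg/mL from twofold serial dilutions of each compound in nutrient broth, tested against the named strain.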

[2] = system: Streptococcus pyogenes; experiment: Antibacterial activity against Streptococcus pyogenes 9604 by two-fold serial dilution technique; how it was run: as §1
[3] = system: Staphylococcus aureus; experiment: Antibacterial activity against Staphylococcus aureus 9537 by two-fold serial dilution technique; how it was run: as §1
[4] = system: Staphylococcus aureus; experiment: Antibacterial activity against penicillin-resistant Staphylococcus aureus 9606 by two-fold serial dilution technique
How it was run: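 MIC (µg/mL) was determined by twofold serial dilution in nutrient broth against penicillin-resistant S. aureus 9606.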

[5] = system: Escherichia coli; experiment: Antibacterial activity against Escherichia coli 15119 by two-fold serial dilution technique; how it was run: as §1
[6] = system: Proteus mirabilis; experiment: Antibacterial activity against Proteus mirabilis 9900 by two-fold serial dilution technique; how it was run: as §1
[7] = system: Proteus vulgaris; experiment: Antibacterial activity against Proteus vulgaris 9716 by two-fold serial dilution technique; how it was run: as §1
[8] = system: Streptococcus pyogenes; experiment: Antibacterial activity against Streptococcus pyogenes A9604 infected in mouse assessed as mouse survival administered intramuscularly at 1 hr post-infection measured for 5 days; details: A9604, im, read-out: PD50
How it was run: (§2)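 Mice were challenged intraperitoneally with about 1.3 × 10^3 S. pyogenes A9604 per mouse, diluted in brain heart infusion broth to give a uniform lethal infection. Fourfold compound dilutions were given intramuscularly or orally at 1 and 3.5 h postinfection. Survivors were followed for 5 days. PD50 is the total dose (mg/kg) protecting 50% of mice, calculated by the Spearman-Kärber method.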

[9] = system: Streptococcus pyogenes; experiment: Antibacterial activity against Streptococcus pyogenes A9604 infected in po dosed mouse assessed as mouse survival administered at 3.5 hrs post-infection measured for 5 days; details: read-out: PD50; how it was run: as §2

Question: CC1(C)N[C@H](c2ccccc2)C(=O)N1[C@@H]1C(=O)N2[C@@H]1[S@+]([O-])C(C)(C)[C@@H]2C(=O)O was tested. Which MIC [1] did it give?
Answer: 0.13 µg/mL (≈ 0.321 µM)

Question: What about the MIC [2] of the same compound?
Answer: 0.13 µg/mL (≈ 0.321 µM)

Question: And the MIC [3]?
Answer: 1 µg/mL (≈ 2.47 µM)

Question: What about the MIC [4] of the same compound?
Answer: > 125 µg/mL

Question: What about the MIC [5] of the same compound?
Answer: 8 µg/mL (≈ 19.7 µM)

Question: What about the MIC [6] of the same compound?
Answer: 1 µg/mL (≈ 2.47 µM)

Question: What about the MIC [7] of the same compound?
Answer: 1 µg/mL (≈ 2.47 µM)

Question: And the ED50 [8]?
Answer: 3.1 mg/kg

Question: And the ED50 [9]?
Answer: 9.4 mg/kg

Question: Which results are given for CC1(C)N[C@H](c2ccccc2)C(=O)N1[C@@H]1C(=O)N2[C@@H]1[S@@+]([O-])C(C)(C)[C@@H]2C(=O)O?
Answer: MIC [1]: 0.5 µg/mL (≈ 1.23 µM); MIC [2]: 0.5 µg/mL (≈ 1.23 µM); MIC [3]: 4 µg/mL (≈ 9.86 µM); MIC [4]: > 125 µg/mL; MIC [5]: 32 µg/mL (≈ 78.9 µM); MIC [6]: 4 µg/mL (≈ 9.86 µM); MIC [7]: 4 µg/mL (≈ 9.86 µM); ED50 [8]: 9.6 mg/kg; ED50 [9]: > 25 mg/kg

Question: Which MIC [1] does the source give for CC1(C)N=C(c2ccccc2)C(=O)N1[C@@H]1C(=O)N2[C@@H]1[S@+]([O-])C(C)(C)[C@@H]2C(=O)O here?
Answer: 1 µg/mL (≈ 2.48 µM)

Question: And the MIC [2]?
Answer: 1 µg/mL (≈ 2.48 µM)

Question: And the MIC [3]?
Answer: > 8 µg/mL

Question: What about the MIC [4] of the same compound?
Answer: > 125 µg/mL

Question: What about the MIC [5] of the same compound?
Answer: > 125 µg/mL

Question: And the MIC [6]?
Answer: > 125 µg/mL

Question: What about the MIC [7] of the same compound?
Answer: > 125 µg/mL

Question: For CC1(C)S[C@@H]2[C@H](N3C(=O)[C@@H](c4ccccc4)NC3(C)C)C(=O)N2[C@H]1C(=O)O [HETACILLIN], which MIC [1] is on record?
Answer: 0.004 µg/mL (≈ 0.0103 µM)

Question: And the MIC [2]?
Answer: 0.004 µg/mL (≈ 0.0103 µM)

Question: What about the MIC [3] of the same compound?
Answer: 0.016 µg/mL (≈ 0.0411 µM)

Question: And the MIC [4]?
Answer: > 125 µg/mL

Question: And the MIC [5]?
Answer: 1 µg/mL (≈ 2.57 µM)

Question: And the MIC [6]?
Answer: 0.13 µg/mL (≈ 0.334 µM)

Question: And the MIC [7]?
Answer: 0.13 µg/mL (≈ 0.334 µM)

Question: And the ED50 [8]?
Answer: 0.2 mg/kg

Question: What about the ED50 [9] of the same compound?
Answer: 0.3 mg/kg
